This is an account of results in ChEMBL document CHEMBL1138673, “Bulky nonproteinogenic amino acids permit the design of very small and effective cationic antibacterial peptides” (2004).

The subject of one assay is Escherichia coli. The assay can be described thus: Minimum inhibitory concentration against Escherichia coli. In kind it is functional. The essentials: (§1)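 E. coli ATCC 25922 or S. aureus ATCC 25923 grown to exponential phase in 2% Bacto Peptone water. Standard broth microdilution, inoculum 2 × 10^6 cfu/mL, in 1% Bacto Peptone water, overnight incubation at 37 °C. MIC read after incubation. Each peptide run in parallel from at least three independent dilutions, with gentamicin as internal standard.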

The test system of a further assay is Staphylococcus aureus. In words: Minimum inhibitory concentration against Staphylococcus aureus. Format: functional. Put shortly:
as §1

Values after ≈ are worked out from the molar mass of the structure shown. Square brackets hold non-standard residues; d marks the D form. Peptide text beside a SMILES is read from it. * marks the point of attachment. Phe(4-tBu) = CC(C)(C)c1ccc(C[C@H](N)C(=O)O)cc1; Bip = N[C@@H](Cc1ccc(-c2ccccc2)cc1)C(=O)O; tBuAla = CC(C)(C)C[C@H](N)C(=O)O; Cha = N[C@@H](CC1CCCCC1)C(=O)O; Tle = CC(C)(C)[C@H](N)C(=O)O; NHBn = c1ccc(CN*)cc1; OBn = c1ccc(CO*)cc1

The term MIC denotes the lowest concentration found to suppress growth. Lower therefore signals a more susceptible organism.

In the case of `NC(N)=NCCC[C@H](NC(=O)[C@@H](N)Cc1ccc(-c2ccccc2)cc1)C(=O)OCc1ccc(-c2ccccc2)cc1`, the figures for the minimum inhibitory concentration (MIC) with Escherichia coli and against Staphylococcus aureus were 50 µg/mL (≈ 88.7 µM) and 5 µg/mL (≈ 8.87 µM), respectively.
On the same counts, the results for `CC(C)NC(=O)[C@H](CCCN=C(N)N)NC(=O)[C@@H](N)Cc1c(C(C)(C)C)[nH]c2c(C(C)(C)C)cc(C(C)(C)C)cc12` are 50 µg/mL (≈ 87.7 µM) and 7.5 µg/mL (≈ 13.2 µM).
For `C[C@H](N)C(=O)N[C@@H](CCCN=C(N)N)C(=O)OCc1ccc(-c2ccccc2)cc1` the same measures were 300 µg/mL (≈ 729 µM) and 100 µg/mL (≈ 243 µM).
On the same counts, the results for `NCCCC[C@H](N)CN[C@@H](Cc1c[nH]c2ccccc12)C(=O)OCc1ccccc1` are above 300 µg/mL and 150 µg/mL (≈ 367 µM).
In the case of `NC(N)=NCCC[C@H](NC(=O)[C@@H](N)Cc1ccccc1)C(=O)OCc1ccc(-c2ccccc2)cc1`, the figures for the MIC in the assay on Escherichia coli and against Staphylococcus aureus were 100 µg/mL (≈ 205 µM) and 12.5 µg/mL (≈ 25.6 µM), respectively.
Turning to `CC(C)(C)c1cc(C(C)(C)C)c2[nH]c(C(C)(C)C)c(C[C@H](N)C(=O)N[C@@H](CCCNC(=N)N)C(=O)NCc3ccccc3)c2c1`, the MIC in the assay on Escherichia coli was determined as 10 µg/mL (≈ 16.2 µM); against Staphylococcus aureus, 2.5 µg/mL (≈ 4.05 µM).
As to `CC(C)(C)c1cc(C(C)(C)C)c2[nH]c(C(C)(C)C)c(C[C@H](N)C(=O)N[C@@H](CCCNC(=N)N)C(N)=O)c2c1`, the results for the minimal inhibitory concentration (MIC) against Escherichia coli and with Staphylococcus aureus were above 150 µg/mL and 15 µg/mL (≈ 28.4 µM), respectively.
On the same counts, the results for `COC(=O)[C@H](CCCNC(=N)N)NC(=O)[C@@H](N)Cc1c(C(C)(C)C)[nH]c2c(C(C)(C)C)cc(C(C)(C)C)cc12` are 30 µg/mL (≈ 55.3 µM) and 5 µg/mL (≈ 9.21 µM).
On the same counts, the results for `NC(N)=NCCC[C@H](NC(=O)[C@@H](N)Cc1c2ccccc2cc2ccccc12)C(=O)NCc1ccccc1` are 150 µg/mL (≈ 294 µM) and 20 µg/mL (≈ 39.2 µM).
For `NCCCC[C@H](N)C(=O)N[C@@H](Cc1c[nH]c2ccccc12)C(=O)OCc1ccccc1` (H-Lys-Trp-OBn) the same measures were above 200 µg/mL and 75 µg/mL (≈ 178 µM).
In the case of `NCCCC[C@H](N)C(=O)N[C@H](Cc1c[nH]c2ccccc12)C(=O)OCc1ccccc1` (H-Lys-[dW]-OBn), the MIC in the assay on Escherichia coli was above 200 µg/mL; against Staphylococcus aureus it was 50 µg/mL (≈ 118 µM).
On the same counts, the results for `NC(N)=NCCC[C@H](NC(=O)[C@@H](N)Cc1c[nH]c2ccccc12)C(=O)NCc1ccccc1` (H-Trp-Arg-NHBn) are above 300 µg/mL and 100 µg/mL (≈ 222 µM).
On the same counts, the results for `NC(N)=NCCC[C@H](NC(=O)[C@@H](N)Cc1ccc(-c2ccccc2)cc1)C(=O)NCc1ccccc1` (H-[Bip]-Arg-NHBn) are above 50 µg/mL and 15 µg/mL (≈ 30.8 µM).
On the same counts, the results for `NC(N)=NCCC[C@H](NC(=O)[C@@H](N)Cc1ccc(-c2ccccc2)cc1)C(=O)OCc1ccccc1` (H-[Bip]-Arg-OBn) are 150 µg/mL (≈ 308 µM) and 5 µg/mL (≈ 10.3 µM).
As to `COC(=O)[C@H](CCCN=C(N)N)NC(=O)[C@@H](N)Cc1ccc(-c2ccccc2)cc1` (H-[Bip]-Arg-OMe), the MIC in the assay with Escherichia coli was above 300 µg/mL; with Staphylococcus aureus, 150 µg/mL (≈ 365 µM).
For `NC(N)=NCCC[C@H](NC(=O)[C@@H](N)CC1CCCCC1)C(=O)OCc1ccccc1` (H-[Cha]-Arg-OBn), the minimal inhibitory concentration (MIC) with Escherichia coli is above 300 µg/mL; with Staphylococcus aureus it was 100 µg/mL (≈ 239 µM).
Regarding `CC(C)(C)c1ccc(C[C@H](N)C(=O)N[C@@H](CCCN=C(N)N)C(=O)OCc2ccccc2)cc1` (H-[Phe(4-tBu)]-Arg-OBn), the MIC in the assay with Escherichia coli was 200 µg/mL (≈ 428 µM); with Staphylococcus aureus it was 25 µg/mL (≈ 53.5 µM).
Take `COC(=O)[C@H](CCCN=C(N)N)NC(=O)[C@@H](N)Cc1ccc(C(C)(C)C)cc1` (H-[Phe(4-tBu)]-Arg-OMe): the MIC in the assay with Escherichia coli and in the assay with Staphylococcus aureus was above 300 µg/mL throughout.
For `CC(C)(C)[C@H](N)C(=O)N[C@@H](CCCN=C(N)N)C(=O)OCc1ccccc1` (H-[Tle]-Arg-OBn), the MIC against Escherichia coli and in the assay with Staphylococcus aureus was above 300 µg/mL each time.
As to `CC(C)(C)C[C@H](N)C(=O)N[C@@H](CCCN=C(N)N)C(=O)OCc1ccccc1` (H-[tBuAla]-Arg-OBn), the MIC with Escherichia coli and against Staphylococcus aureus was above 300 µg/mL in each case.
